Source: PubChem
FGF22 binding: FGF22 (human) thermal shift binding. recombinant FGF22 thermal shift, SYPRO orange fluorescence; percent of sucrose octasulfate shift, DMSO zero. AID 651658. Q9HCT0. 340,000 tested, 1.5% active. activity (Tm shift, normalised), % at 9.99 µM;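 active means mean Tm shift, scaled 0 neutral to 100 positive control, at about 1.3% or above, every replicate too, limit read from the data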
Target sequence (Q9HCT0 whole entry, looked up): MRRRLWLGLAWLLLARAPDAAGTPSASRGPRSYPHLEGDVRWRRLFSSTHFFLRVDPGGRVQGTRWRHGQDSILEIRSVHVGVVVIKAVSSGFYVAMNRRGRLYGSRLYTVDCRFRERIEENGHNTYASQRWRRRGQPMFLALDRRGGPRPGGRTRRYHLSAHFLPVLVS
SIRT5 inh: blocks human SIRT5 desuccinylation of peptide | Q9NXA8 | Purified SirT5, succinyl-peptide AMC, trypsin-coupled fluorescence | inhibition, % at 15 µM | 330,000 tested, 1.1% active; in the data active means inhibition above about 15%
CASP6 VEID inh: caspase-6 (human) enzyme inhibition; P55212; purified caspase-6, Z-VEID-R110 cleavage fluorescence; inhibition, % at 12.5 µM; 350,000 tested, 0.53% active;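 active means mean inhibition across replicates at least about 35%, with every replicate also reaching that limit, limit read from the data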;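 further: 0% = median of neutral control wells and 100% = no fluorescence left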
Target sequence (P55212 24-179 limits assumed): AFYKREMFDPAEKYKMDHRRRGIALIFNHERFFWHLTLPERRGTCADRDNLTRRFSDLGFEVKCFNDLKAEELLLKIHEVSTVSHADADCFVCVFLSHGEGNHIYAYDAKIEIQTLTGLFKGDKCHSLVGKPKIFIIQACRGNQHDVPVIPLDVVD
Target sequence (P55212 194-293 limits assumed): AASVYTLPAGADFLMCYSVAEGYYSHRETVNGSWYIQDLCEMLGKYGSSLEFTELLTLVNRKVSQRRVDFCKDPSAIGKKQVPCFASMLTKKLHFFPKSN
NSD2 inh: NSD2 (human) methyltransferase inhibition. inhibition, % at 12.5 µM. NSD2 peptide methylation, AlphaScreen, 120 min. 310,000 tested, 0.54% active. O96028; in the data active means inhibition above about 50%
UCH37 DUB inh: human UCH37 deubiquitinating enzyme inhibition. Q9Y5K5. purified proteasome/UCH37, Ub-AMC cleavage fluorescence. inhibition, % (concentration not given with the values). 330,000 tested, 0.33% active;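 active means mean inhibition over replicate wells above about 20%, limit read from the data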;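 further: 0% = compound-free wells with enzyme and 100% = wells lacking proteasome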
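Reagent: Ub-AMC substrate; assay system: Proteasome-associated human UCH37 deubiquitinase; controls: no-proteasome and no-compound wells; read-out: % inhibition of Ub-AMC cleavage fluorescence; timing: 30 min preincubation with enzyme, 25 min cleavage at room temperature; signal: AMC fluorescence from Ub-AMC cleavage, excitation 355 nm, emission 460 nm; buffer or medium: Tris-HCl pH 7.4 plus ovalbumin, ATP-MgCl2, DTT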
UCH37 reconfirm: confirmation of human UCH37 deubiquitinating enzyme inhibitors; 480 tested, 27% active; Proteasome-bound UCH37, Ub-AMC cleavage fluorescence; shares compounds with UCH37 DUB inh; inhibition, % at 20 µM;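 active means average inhibition over replicates above about 50%, so the earlier screening hit is confirmed, limit read from the data; inactive means the rest, counted as false positives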;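 further: based on cleavage rate fitted by regression over a 30 min kinetic read; 0% = proteasome plus Ub-AMC and 100% = Ub-AMC without proteasome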
Active calls of the source: *; · = not tested or not shown. Most compounds without a hit are left out; they make up all but 2.6% or so of the library.

SMILES	FGF22 binding	SIRT5 inh	CASP6 VEID inh	NSD2 inh	UCH37 DUB inh	others
COc1ccccc1/C=C/C=NN1CCN(Cc2ccccc2)CC1	·	·	·	·	5.5
Cc1noc(C)c1NC(=O)N(C)C[C@@H]1OCCCC[C@@H](C)Oc2ccc(NS(=O)(=O)c3cn(C)cn3)cc2C(=O)N([C@H](C)CO)C[C@H]1C	-0.3	·	·	·	·
OC1CCCN(CC(O)c2ccccc2)C1 (stereo not given)	42.9*	-0.5	-0.4	-0.6	0.9
CSc1nnc(NC(=O)c2cc(=O)c3cc(C)cc(C)c3o2)s1	0.0	-2.5	-1.7	23.8	34.2*	UCH37 reconfirm=9.4
NC(=NOC(=O)CCC(=O)O)c1ncc(C(F)(F)F)cc1Cl	·	·	·	·	5.5
Cc1ccc(S(=O)(=O)N(C)C[C@H]2OCCCC[C@H](C)Oc3ccc(NS(=O)(=O)c4ccc(F)cc4)cc3C(=O)N([C@@H](C)CO)C[C@@H]2C)cc1	-0.7	3.1	-2.0	·	·
N#CC1=C(N)NC(SCC(=O)Nc2ccccc2)=C(C#N)C12CCCC2	·	·	·	0.5	37.5*	UCH37 reconfirm=33.9
CCC(=O)N1CC(=O)N2[C@H](CO)[C@H](c3ccc(C#CCC(C)C)cc3)[C@@H]2C1	-0.1	15.7*	0.8	·	·
CC(=O)N(C1=C(Cl)C(=O)c2ccccc2C1=O)C1CCCCC1	-0.6	3.1	16.6	·	44.1*	UCH37 reconfirm=53.7*
Oc1ccc2ccccc2c1C=Nc1nc2c(s1)CCCC2	·	·	·	·	42.2*	UCH37 reconfirm=24.9
CN1CCC[C@@H]1CCNC(=O)c1cccc2c1C(=O)c1ccc(N3CCCC3)cc1S2(=O)=O	0.2	·	-7.4	·	52.2*	UCH37 reconfirm=13.0
Cc1ccc(SC(c2ccccc2)C(Cn2cncn2)C(=O)c2ccccc2)cc1 (stereo not given)	·	·	·	-0.2	42.3*	UCH37 reconfirm=20.1
COc1ccc(C=NNC(=O)C[n+]2ccccc2)c(OC)c1OC	·	·	·	·	3.6
CO[C@@H]1CN(C)C(=O)c2cc(NC(=O)Nc3ccccc3F)ccc2OC[C@H](C)N(C(C)=O)C[C@H]1C	-0.1	4.0	-1.8	·	·
Cc1cc(C)n(CC(=O)NN)n1	0.2	-0.6	-4.1	-4.9	3.3
O=C(c1ccc(NS(=O)(=O)c2cccc3cccnc23)cc1)N1CCOCC1	·	·	·	0.5	1.6
CN1C(=O)c2cc(NC(=O)Cc3cccs3)ccc2OC[C@H]2O[C@@H](CC(=O)NCCc3ccncc3)CC[C@@H]21	0.0	5.9	-2.0	·	·
C[C@@H]1CN([C@@H](C)CO)C(=O)c2cc(NS(=O)(=O)c3ccc(F)cc3)ccc2O[C@@H](C)CCCCO[C@H]1CN(C)S(=O)(=O)c1ccc(F)cc1	-0.6	·	·	·	·
C[C@H](CO)N1C[C@H](C)[C@H](CN(C)S(=O)(=O)c2ccc(F)cc2)Oc2cc(C3=CCCCC3)ccc2S1(=O)=O	0.7	32.0*	-2.6	·	·
O=C(C[C@H]1C[C@H]2c3cc(NC(=O)CC4CC4)ccc3O[C@H]2[C@@H](CO)O1)NCc1ccncc1	-0.4	1.5	-1.8	·	·
Cc1ccc(S(=O)(=O)Nc2cccc3c2O[C@@H](CN(C)Cc2ccc(C(=O)Nc4ccccc4N)cc2)[C@@H](C)CN([C@@H](C)CO)C3=O)cc1	-0.1	-4.1	1.3	·	·
Cc1noc(C)c1NC(=O)Nc1ccc2c(c1)C(=O)N([C@H](C)CO)C[C@H](C)[C@H](CN(C)Cc1ccc(C(=O)Nc3ccccc3N)cc1)O2	-0.5	·	1.9	·	·
CCN(CC)C(=O)[C@H]1C[C@H](CC(=O)NC(C)(C)C)C(=O)N2CCc3c([nH]c4cc(-c5ccco5)ccc34)[C@]12C	-0.7	2.0	3.0	·	-14.7
O=c1[nH][nH]c(-c2ccccc2)c1C=Nc1ccc(F)cc1F	43.9*	1.4	0.7	-1.0	4.3
CN(C)CCCN(C(=O)c1ccc([N+](=O)[O-])s1)c1nc2cc3c(cc2s1)OCCO3	-0.1	-1.0	83.9*	11.9	56.0*	UCH37 reconfirm=4.1
Cc1[nH][nH]c(=O)c1C(c1c(C)[nH][nH]c1=O)c1cn(Cc2cccc3ccccc23)c2ccccc12	·	·	·	·	83.1*	UCH37 reconfirm=50.0
Cc1ccc(S(=O)(=O)N2C[C@H]3[C@H]4C(=O)N(c5ccccc5)C(=O)[C@H]4C[C@H](OC(=O)NCc4ccco4)[C@@]3(O)C2)cc1	40.3	-1.2	0.2	·	·
